These results are taken from ChEMBL document CHEMBL1148402, “Anti-AIDS agents. 52. Synthesis and anti-HIV activity of hydroxymethyl (3'R,4'R)-3',4'-di-O-(S)-camphanoyl-(+)-cis-khellactone derivatives” (J Med Chem, 2004).

In one data set the test system is H9. The data set is described as follows: Concentration required to inhibit uninfected H9 cell growth by 50%. It counts as functional, cell-based. As to conditions: Homo sapiens. In a few lines:
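Mock-infected H9 cells handled in parallel under the same conditions as the infection assay, without virus. Viability read by XTT on day 6. IC50 is the concentration toxic to 50% of mock-infected cells. Averages of at least two experiments.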

Data set [1] deals with Human immunodeficiency virus 1. The data set is described as follows: Concentration required to inhibit HIV-1 replication in acutely infected H9 lymphocytes by 50%. Format: functional, organism-based. In a few lines: (§1)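 H9 T-cells (3 × 10^5 cells/mL) in RPMI 1640 with 10% FCS at 37 °C, 5% CO2, infected with HIV-1 IIIB (125 TCID50). Medium replaced on days 1 and 4 post-infection. Supernatant p24 antigen capture read on day 6. EC50 is the concentration suppressing replication by 50%; TI = IC50/EC50. AZT run as positive control. Averages of at least two experiments.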

A short description of data set [2]: Therapeutic index (IC50/EC50) was determined. As to conditions: read-out: TI. In a few lines: as §1
Data set [3] deals with Rattus norvegicus. The data set is described as follows: Volume distribution of compound in male Sprague-Dawley rats following an intravenous bolus dose at 10-20 mg/kg. As to conditions: in vivo. Format: ADME, organism-based. In outline: (§2)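 Adult male Sprague–Dawley rats (approx. 250 g) dosed iv at 10-20 mg/kg and orally as a suspension at 25 mg/kg. Nine 0.4 mL blood samples taken over 8 h. Plasma levels measured by reversed-phase HPLC with UV (320 nm) and fluorescence (ex 320/em 380 nm) detection. Detection limit approx. 50 ng/mL (UV) and 10 ng/mL (fluorescence) from 0.10 mL plasma. Parameters from noncompartmental analysis; half-life from the terminal log-linear phase; N=3–4 rats.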

Data set [4] relates to Rattus norvegicus. The data set is described as follows: Vss in male Sprague-Dawley rats following an intravenous bolus dose at 10-20 mg/kg. As to conditions: in vivo. Format: ADME, organism-based. In outline:
as §2

In data set [5] the test system is Rattus norvegicus. Nature of the data set: Half-life in male Sprague-Dawley rats following an intravenous bolus dose at 10-20 mg/kg. Format: ADME, organism-based. As to conditions: in vivo. In outline: as §2
Data set [6] concerns Rattus norvegicus. Nature of the data set: Bioavailability in rat (Sprague-Dawley) (male) (dose 10-20 mg/kg). As to conditions: in vivo. It counts as ADME, organism-based. In a few lines: as §2
For data set [7], the system named is Rattus norvegicus. The data set is described as follows: Clearance in male Sprague-Dawley rats following an intravenous bolus dose at 10-20 mg/kg. It counts as ADME, organism-based. As to conditions: in vivo.
Data set [8] can be described thus: Bioavailability in male Sprague-Dawley rats following an intravenous bolus dose at 10-20 mg/kg. It counts as ADME, organism-based. As to conditions: rat, in vivo. In a few lines:
as §2

SMILES strings stand for the structures. A value given as a limit tells only on which side of the number the result lay.

What is called IC50 is the concentration that gives 50% inhibition. A high value points to weaker potency in that assay. One may read the EC50 as the concentration needed to bring the measured effect to its halfway point. What is called Vd is a proportionality between amount in the body and measured concentration, not a real space. For orientation: Vss means the apparent volume that relates the amount in the body to the concentration in plasma or blood. Low readings indicate confinement near the circulation, high ones extensive tissue distribution. As a reminder, the bioavailability is the share of a dose that reaches the circulation, judged against a reference dose that is usually intravenous.

Compound `Cc1c(CBr)c(=O)oc2c3c(ccc12)OC(C)(C)[C@H](OC(=O)C12CCC(C)(C(=O)O1)C2(C)C)[C@@H]3OC(=O)C12CCC(C)(C(=O)O1)C2(C)C` (stereo partly specified) yielded an IC50 in the data set with H9 greater than 20900 nM. Moreover, a half-maximal response in data set [1] (EC50) required 0.11 nM. For the same compound, the selectivity ratio in data set [2] was greater than 190000.
For `CC(=O)OCc1c(C)c2ccc3c(c2oc1=O)[C@@H](OC(=O)C12CCC(C)(C(=O)O1)C2(C)C)[C@@H](OC(=O)C12CCC(C)(C(=O)O1)C2(C)C)C(C)(C)O3` (stereo partly specified), in that order: 14800 nM, 26 nM and 567.
In the case of `Cc1cc(=O)oc2c3c(c(CBr)cc12)OC(C)(C)[C@H](OC(=O)C12CCC(C)(C(=O)O1)C2(C)C)[C@@H]3OC(=O)C12CCC(C)(C(=O)O1)C2(C)C` (stereo partly specified), in the data set on H9, the IC50 is greater than 13700 nM. The EC50 in data set [1] turned out to be 156 nM. For the same compound, the selectivity ratio in data set [2] was greater than 88.
In turn, `CC1(C)Oc2ccc3ccc(=O)oc3c2[C@@H](OC(=O)C23CCC(C)(C(=O)O2)C3(C)C)[C@H]1OC(=O)C12CCC(C)(C(=O)O1)C2(C)C` (stereo partly specified) had an IC50 with H9 greater than 16100 nM. The compound further gave an EC50 in data set [1] of 49 nM. Further, in [2], the selectivity ratio is greater than 328.
`Cc1cc(=O)oc2c3c(ccc12)OC(C)(C)[C@H](OC(=O)C12CCC(C)(C(=O)O1)C2(C)C)[C@@H]3OC(=O)C12CCC(C)(C(=O)O1)C2(C)C` (stereo partly specified): the Vd in the data set with Rattus norvegicus [3] came to 12 L/kg. Also, the volume of distribution (Vss) in the data set on Rattus norvegicus [4] was 10.1 L/kg. Also, the T1/2 in the data set with Rattus norvegicus [5] is 2.42 h. For the same compound, the F result with Rattus norvegicus [6] is given as “Not detected”. For the same compound, the IC50 with H9 was found to be 23600 nM. This compound showed an EC50 in data set [1] of 1.5 nM.
As to `Cc1cc(=O)oc2c3c(c(CO)cc12)OC(C)(C)[C@H](OC(=O)C12CCC(C)(C(=O)O1)C2(C)C)[C@@H]3OC(=O)C12CCC(C)(C(=O)O1)C2(C)C` (stereo partly specified), in the data set on Rattus norvegicus [3], the Vd amounted to 5.9 L/kg. This compound yielded a Vss in the data set with Rattus norvegicus [4] of 3.89 L/kg. The same compound returned a CL in the data set on Rattus norvegicus [7] of 284 L/h/kg. The T1/2 in the data set on Rattus norvegicus [5] was 0.867 h. For the same compound, in the data set with Rattus norvegicus [6], the F result is “Not detected”. In the data set on H9, this compound gave an IC50 greater than 15000 nM. The same compound returned an EC50 in data set [1] of 111 nM. Further, the selectivity ratio in [2] is greater than 135.
`CC(=O)OCc1cc2c(C)cc(=O)oc2c2c1OC(C)(C)[C@H](OC(=O)C13CCC(C)(C(=O)O1)C3(C)C)[C@@H]2OC(=O)C12CCC(C)(C(=O)O1)C2(C)C` (stereo partly specified) came in with an IC50 in the data set on H9 greater than 14100 nM. In data set [1], this compound registered an EC50 of 544 nM. Further, the selectivity ratio in data set [2] is greater than 26.
`Cc1cn([C@H]2C[C@H](N=[N+]=[N-])[C@@H](CO)O2)c(=O)[nH]c1=O` [ZIDOVUDINE] yielded an EC50 in data set [1] of 187 nM.
Compound `CC1(C)Oc2ccc3cc(CBr)c(=O)oc3c2[C@@H](OC(=O)C23CCC(C)(C(=O)O2)C3(C)C)[C@H]1OC(=O)C12CCC(C)(C(=O)O1)C2(C)C` (stereo partly specified) gave an IC50 in the data set on H9 greater than 11100 nM. Also, the EC50 in data set [1] amounted to 59 nM. In data set [2], the selectivity ratio is greater than 186.
For the compound `Cc1c(CO)c(=O)oc2c3c(ccc12)OC(C)(C)[C@H](OC(=O)C12CCC(C)(C(=O)O1)C2(C)C)[C@@H]3OC(=O)C12CCC(C)(C(=O)O1)C2(C)C` (stereo partly specified), the Vd in the data set on Rattus norvegicus [3] is 22.9 L/kg. For the same compound, the Vss in the data set with Rattus norvegicus [4] is 18.5 L/kg. For the same compound, the CL in the data set with Rattus norvegicus [7] came out at 284 L/h/kg. The compound also showed a T1/2 in the data set with Rattus norvegicus [5] of 3.12 h. In addition, in the data set on H9, inhibition was half-maximal at 24900 nM (IC50). In data set [1], the EC50 turned out to be 4 nM. Besides, in data set [2], the selectivity ratio is 5800. Moreover, the bioavailability in data set [8] worked out at 15%.
In turn, `CC1(C)Oc2ccc3cc(CO)c(=O)oc3c2[C@@H](OC(=O)C23CCC(C)(C(=O)O2)C3(C)C)[C@H]1OC(=O)C12CCC(C)(C(=O)O1)C2(C)C` (stereo partly specified) came in with an IC50 with H9 of 23000 nM. In addition, the EC50 in [1] worked out at 29 nM. Besides, in data set [2], the selectivity ratio was found to be 806.
For `CC(=O)OCc1cc2ccc3c(c2oc1=O)[C@@H](OC(=O)C12CCC(C)(C(=O)O1)C2(C)C)[C@@H](OC(=O)C12CCC(C)(C(=O)O1)C2(C)C)C(C)(C)O3` (stereo partly specified), in that order: 11600 nM, 17 nM and 676.
On the same counts, the results for `Cc1cc(=O)oc2c3c(c(CN)cc12)OC(C)(C)[C@H](OC(=O)C12CCC(C)(C(=O)O1)C2(C)C)[C@@H]3OC(=O)C12CCC(C)(C(=O)O1)C2(C)C` (stereo partly specified) are greater than 15000 nM, 148 nM and greater than 102.
For `CC1(C)Oc2ccc3cc(CN)c(=O)oc3c2[C@@H](OC(=O)C23CCC(C)(C(=O)O2)C3(C)C)[C@H]1OC(=O)C12CCC(C)(C(=O)O1)C2(C)C` (stereo partly specified), in that order: greater than 15400 nM, 677 nM and greater than 23.
`CCN(CC)Cc1cc2ccc3c(c2oc1=O)[C@@H](OC(=O)C12CCC(C)(C(=O)O1)C2(C)C)[C@@H](OC(=O)C12CCC(C)(C(=O)O1)C2(C)C)C(C)(C)O3` (stereo partly specified) returned an IC50 with H9 greater than 14100 nM. Further, the EC50 in data set [1] is 3670 nM. In data set [2], the selectivity ratio was greater than 4.
